beta cell repl: MIN6 beta-cell proliferation induction | actives 0.29% (n = 330,000) | MIN6 cells proliferation, ATPlite luminescence, 48 h; cells starved in 0.2% serum; 100% = growth in 10% serum | proliferation, % at 10 µM | AID 2380;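 active = compounds whose signal lies at least 3.5 SD above the mean of all wells on their plate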;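 note: 0% = DMSO-treated cells in low-serum medium and 100% = 10% serum control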
NOD2 RIPK2 PPI: blocks binding of human NOD2 to RIPK2 | O43353 | CHO BLA complementation NOD2-RIPK2, CCF4 ratio | inhibition, % at 4.98 µM | actives 0.38% (n = 360,000) | AID 624267; in the data active = inhibition above about 21%;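 note: 0% = vehicle only and 100% = reference blocker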
MC4R antagonist: blocks human MC4R cAMP signaling; actives 0.48% (n = 360,000); AID 540295; MC4R-expressing cells, MTII-stimulated cAMP, LANCE TR-FRET; inhibition, % at 6.5 µM;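 active = inhibition above its plate's cutoff, the mean of tested wells on that plate plus 3 SD, cut at about 29% in these data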;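 note: 0% = Melanotan II alone and 100% = Melanotan II plus saturating MCL0020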
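material = U2OS cells stably expressing human melanocortin 4 receptor (MC4R) | also added = Melanotan II challenge | dosing = single nominal compound dose of 6.5 µM | detection = TR-FRET with Eu-cAMP and labeled anti-cAMP, 671 nm | replication = singlicate | timing = compound 30 min, challenge 1 h, detection 1 h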
MC4R barr agon: human MC4R agonism via beta-arrestin; U2OS MC4R beta-arrestin complementation, luminescence; percent of melanotan II response, DMSO zero; activation, % at 8.9 µM; actives 0.98% (n = 360,000); AID 540308;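 active = activation above a per-plate cutoff, the mean activation of sample wells on that plate plus 3 SD, cut at about 8% in these data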
TLR9-MyD88 block: TLR9-MyD88 interaction inhibition. Q9NR96+Q99836. CHO BLA complementation TLR9-MyD88, CCF4 FRET ratio. inhibition, % at 4.98 µM. actives 0.21% (n = 340,000). AID 504734;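 active = inhibition above the mean over all tested compounds plus 3 SD, cut at about 21% in these data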;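 note: 0% = DMSO only wells and 100% = clavulanate BLA inhibitor control wells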
TLR4 MyD88 comp: blocks binding of human TLR4 to MyD88; actives 0.18% (n = 200,000); inhibition, % at 8.4 µM; O00206+Q99836; HeLa CL3-4 TLR4/MyD88 BLA complementation, FRET ratio; in the data active = inhibition above about 25%;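 note: 0% = vehicle and 100% = reference inhibitor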
NOD2-RIPK2 conf: confirmation of human NOD2-RIPK2 interaction inhibitors; shares compounds with NOD2 RIPK2 PPI; CHO cells, NOD2-RIPK2 BLA complementation, CCF4 FRET; inhibition, % at 4.98 µM; actives 70% (n = 1,200);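 active = mean inhibition across replicates above a set limit taken from the earlier primary screen, cut at about 21% in these data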;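 note: 0% = DMSO-only wells and the high end = clavulanate BLA-blocked wells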
NOD2 BLA counter: NOD2-RIPK2 counterscreen BLA reporter activity; shares compounds with NOD2 RIPK2 PPI; CHO BLA reporter, CCF4 FRET ratio; inhibition, % at 4.98 µM; actives 57% (n = 1,200);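 active = mean inhibition above the low-control mean inhibition plus three low-control SD, cut at about 11% in these data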;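 note: 0% = DMSO only wells and 100% = clavulanate high control wells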
An asterisk follows results filed as active; · = no result given. An excerpt weighted towards active compounds, which were near 2.1% of everything screened.

SMILES	beta cell repl	NOD2 RIPK2 PPI	MC4R antagonist	MC4R barr agon	TLR9-MyD88 block	TLR4 MyD88 comp	NOD2-RIPK2 conf	NOD2 BLA counter
COc1cc(/C=N/NC(=O)Cn2ccc(C(F)(F)F)n2)cc(OC)c1OC	0	-11	-11	-2	-7	-4	·	·
COC(=O)CSc1nc(C)c(C)c(C)c1C(N)=O	-2	4	12	-1	-5	7	·	·
Cn1cnc([N+](=O)[O-])c1S(=O)(=O)Oc1ccc(Cl)cc1	·	21*	-2	-1	2	·	47*	-1
Cc1c(O)ccc2cc(S(=O)(=O)c3ccccc3)c(=O)oc12	1	34*	7	0	-1	·	33*	58*
COc1ccccc1OCCn1cc(/C=C(\C#N)C(=O)NCc2cccs2)c2ccccc21	0	29*	3	-2	0	8	-8	0
CCN1CCN(CC(=O)N2N=C(c3cccs3)CC2c2ccc(OC)c(OC)c2)C(=O)C1=O (configuration not stated)	4	-19	8	1	-8	-14	·	·
Cc1cc(C)c(NC(=O)C2CCN(c3cnccn3)CC2)c(C)c1	-2	28*	9	-3	-11	0	-8	-2
O=c1c(Cl)c(N2CCN(c3ccccc3)CC2)cnn1C12CC3CC(CC(C3)C1)C2	0	-7	5	-1	-3	0	·	·
O=C(N/N=C/c1c(O)n(-c2ccccc2Cl)c(=O)c2ccccc12)C1COc2ccccc2O1 (configuration not stated)	-2	23*	12	-1	14	10	26*	39*
CN(C)S(=O)(=O)c1ccc(C(=O)OCc2nnc(-c3ccccc3)o2)cc1	1	-3	16	0	-2	·	·	·
COCCn1nnnc1C(c1cccs1)N1CCN(c2nc3ccccc3s2)CC1 (configuration not stated)	-4	2	-2	1	-10	-14	·	·
COc1ccc(NC(=O)C(C2CC2)n2c(=O)c(-c3cc4ccccc4[nH]3)nc3ccccc32)cc1 (configuration not stated)	·	46*	·	·	·	·	40*	67*
CCOCCCNC(=O)c1ccc2c(c1)N=C(CC)c1cc(Br)ccc1S2	-5	28*	-18	-1	-2	3	7	0
O=[N+]([O-])c1ccc(Cl)cc1Sc1cccc2cccnc12	0	2	4	4	-2	-5	·	·
C=CCOc1ccc(C(=O)/C=C2/C(=O)Nc3ccccc32)cc1	-7	25*	-7	0	8	·	-1	-2
COc1ccccc1Cc1c(-c2ccco2)nc2c(C)cc(Br)cn12	·	25*	·	·	·	·	1	-5
CCOc1ccc(NC(=O)C2CCN(S(=O)(=O)c3ccc4c(c3)C(C)(C)C(=O)N4C)CC2)cc1	-1	-6	5	-1	7	·	·	·
COc1ccc2oc(=O)c(-c3nnc(NCc4ccco4)s3)cc2c1	-5	21*	-20	1	20	12	49*	49*
COc1ccccc1-c1ccc(/C=C2/C=C(C)OC2=O)o1	-3	-3	23	2	-3	-1	·	·
CCOc1ccc(S(=O)(=O)Nc2ccc(C(=O)NCC(c3ccco3)N(C)C)cc2)cc1 (configuration not stated)	4	25*	-2	0	-2	·	5	0
Cc1ccc(NC(=O)Cc2ccccc2)cc1S(=O)(=O)N1CCOCC1	-5	-3	11	0	-3	·	·	·
COCC(=O)Nc1nc2n(n1)C(c1ccc(OC)cc1)CC(c1ccc(OC)cc1)N2 (configuration not stated)	·	-1	8	-1	-4	7	·	·
O=C(CN1C(=O)c2ccc([N+](=O)[O-])cc2C1=O)NC1CCCCCC1	-1	-3	4	-4	-2	·	·	·
CCc1ccc2nc(N(CCCN(C)C)C(=O)c3ccc(S(=O)(=O)N4CCc5ccccc5C4)cc3)sc2c1	-7	22*	-8	20*	15	·	23*	5
COc1ccccc1N(C)S(=O)(=O)c1ccc(C(=O)OCC(N)=O)cc1	-3	50*	16	2	7	-3	1	-4
SMILES	beta cell repl	NOD2 RIPK2 PPI	MC4R antagonist	MC4R barr agon	TLR9-MyD88 block	TLR4 MyD88 comp	NOD2-RIPK2 conf	NOD2 BLA counter
COCC(C)NS(=O)(=O)c1ccc(C(=O)NC(Cc2ccccc2)c2ccccc2)cc1 (configuration not stated)	-5	4	12	-1	-11	·	·	·
CC1CN(S(=O)(=O)c2cccc(C(=O)Nc3ccccc3N3CCCC3)c2)CC(C)O1 (configuration not stated)	1	6	10	-1	7	·	·	·
CS(=O)(=O)c1ccc(C(=O)OCc2nnc(-c3ccccc3)o2)cc1[N+](=O)[O-]	·	21*	-11	-1	20	-6	55*	6
O=C(O)CSc1nnc(COc2ccc(Br)cc2)n1-c1ccccc1	-1	-2	0	-1	-5	·	·	·
COc1ccc(C(=O)/C=C2/C(=O)Nc3ccccc32)cc1	-5	33*	11	1	-1	·	10	-2
CSc1ccc(/C=N\NC(=O)CNc2ccc(C)cc2)cc1	1	-19	-3	-1	3	2	·	·
O=C(Nc1ccc(S(=O)(=O)N2CCCC2)cc1)c1ccc([N+](=O)[O-])o1	-6	23*	22	-2	2	·	27*	21*
COc1cc2c3nnc(-c4ccccc4)c-3cn(Cc3ccc(F)cc3)c2cc1OC	-6	-22	0	-2	-9	21	·	·
O=C(NCc1ccccc1)C(c1cccc2ccccc12)n1c(=O)c(-c2ccco2)nc2ccccc21 (configuration not stated)	·	-11	·	·	·	·	·	·
CCOc1ccccc1C(=O)NCC(=O)NCC(C)(C)N1CCOCC1	1	29*	-7	-2	-11	·	-4	-2
O=C(NC1CCCCC1)C(c1ccccn1)N(C(=O)c1csnn1)C1CCCCC1 (configuration not stated)	-1	-1	1	-2	-1	3	·	·
